Assay results as given in ChEMBL document CHEMBL4765333, “Novel NO-releasing scopoletin derivatives induce cell death via mitochondrial apoptosis pathway and cell cycle arrest” (Eur J Med Chem, 2020).
The source made the active and inactive calls. The calls are words filed in the database; no cut-off is given here.

Columns and labels:
[1] = (§1) Induction of intracellular reactive oxygen species generation in human MDA-MB-231 cells assessed as proportion of FL1-H positive cells at 2 uM measured after 24 hrs by DCFH-DA staining based flow cytometry analysis (reference value: 47.8%); assay type: functional, MDA-MB-23
[2] = test system: MCF7; assay: Anticancer activity against human MCF7 cells assessed as inhibition of cell proliferation measured after 48 hrs by MTT assay; assay type: functional, cell-based; settings: MCF7, 48 h
In short: (§2)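 Cells seeded at ~5,000/well, grown 24 h to partial monolayer, then exposed 48 h at 37°C, 5% CO2 to 0.5, 1, 2, 4, 10 and 20 µM (DMSO ≤0.1%). MTT final 0.5 mg/ml for 4 h, formazan dissolved in DMSO, A570. Survival expressed as % of untreated control; IC50 from dose-response curves; three independent experiments. MDA-MB-231, MCF-7, HepG2 in DMEM; A549 and LO-2 in RPMI-1640; 10% FBS.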

[3] = test system: HepG2; assay: Anticancer activity against human HepG2 cells assessed as inhibition of cell proliferation measured after 48 hrs by MTT assay; assay type: functional, cell-based; settings: HepG2, 48 h; in short: as §2
[4] = test system: MDA-MB-231; assay: Induction of cell cycle arrest in human MDA-MB-231 cells assessed as accumulation at S phase at 2 uM measured after 24 hrs by propidium iodide staining based flow cytometric method (reference value: 36.25%); assay type: functional
[5] = test system: MDA-MB-231; assay: Induction of apoptosis in human MDA-MB-231 cells assessed as increase in cleaved caspase-3 protein expression incubated for 8 hrs by Western blot analysis; assay type: functional, cell-based; settings: dose 1.5-6 µM
In short: (§3)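 MDA-MB-231 cells (8×10^5 per 60 mm dish) attached 24 h, then exposed 8 h to 1.5, 3 or 6 µM, DMSO as control. Lysates quantified by BCA; 30 µg protein run on 4–20% SDS-PAGE, transferred to PVDF, probed for Bcl-2, Bax, Bad, cleaved caspase-9, cleaved caspase-3 and PARP, with ECL detection. Densitometric relative levels; three experiments.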

[6] = as §1, with “uM pretreated with ROS scavenger, NAC for 2 hrs prior to incubation with compound and” for “uM”; assay type: functional, MDA-MB-23
In short: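 MDA-MB-231 seeded at 2×10^5 cells/well, grown 24 h, pretreated with NAC (2.5 mM) for 2 h, then given 2 µM compound for 24 h. Cells loaded with DCFH-DA 30 min at 37°C in the dark, washed in PBS, resuspended in serum-free medium and read by flow cytometry; three independent experiments.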

[7] = test system: MDA-MB-231; assay: Inhibition of colony formation in human MDA-MB-231 cells assessed as fewer and smaller colonies at 0.5 to 1 uM incubated for 24 hrs followed by culturing in fresh medium for 10 days by crystal violet staining based assay; assay type: functional, cell-based; settings: dose 0.5-1 µM
In short: (§4)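 MDA-MB-231 seeded at 1.5×10^3 cells/well, 24 h attachment, then 24 h exposure to compound (0.25, 0.5, 1 µM) or DMSO; fresh medium for a further 10 days. Fixed in 4% paraformaldehyde 0.5 h at 4°C, crystal violet stained, dye dissolved in DMSO and absorbance read at 590 nm; performed three times.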

[8] = test system: MDA-MB-231; assay: Induction of apoptosis in human MDA-MB-231 cells assessed as downregulation of Bcl-2 expression at 1.5 to 6 uM measured after 8 hrs by Western blot analysis; assay type: functional, cell-based; settings: dose 1.5-6 µM; in short: as §3
[9] = Induction of intracellular reactive oxygen species generation in human MDA-MB-231 cells assessed as proportion of FL1-H positive cells at 1.5 uM measured after 24 hrs by DCFH-DA staining based flow cytometry analysis (reference value: 47.8%); assay type: functional, MDA-MB-23
[10] = test system: MDA-MB-231; assay: Induction of apoptosis in human MDA-MB-231 cells assessed as increase in cleaved PARP protein expression incubated for 8 hrs by Western blot analysis; assay type: functional, cell-based; settings: dose 1.5-6 µM; in short: as §3
[11] = test system: MDA-MB-23; assay: Inhibition of colony formation in human MDA-MB-231 cells incubated for 24 hrs followed by culturing in fresh medium for 10 days by crystal violet staining based assay; assay type: functional, cell-based; settings: dose 0.25-1 µM; in short: as §4
[12] = test system: MDA-MB-231; assay: Induction of mitochondrial membrane potential depolarization in human MDA-MB-231 cells assessed as proportion of cells with hyperpolarized MMP at 2 uM incubated for 18 hrs by JC-1 staining based flow cytometry (reference value: 98.4%); assay type: functional
[13] = Prodrug release in human MDA-MB-231 cells assessed as increase in intracellular NO level at 1 to 10 uM measured after 2.5 hrs by DAF-FM DA reagent based scanning electron microscopy; assay type: ADME, cell-based; settings: mda-mb-231, 2.5 h, in the assay text read “laser scanning confocal microscopy” for “scanning electron microscopy”, dose 1-10 µM
In short: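 After 24 h growth at 5×10^4 cells/well, MDA-MB-231 cells loaded with DAF-FM DA (5 µM) 30 min at 37°C, 5% CO2, PBS-washed, then incubated 2.5 h with compound at 1 or 10 µM (scopoletin at 10 µM). NO fluorescence imaged by laser scanning confocal microscopy.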

[14] = Anticancer activity against human MDA-MB-231 cells assessed as inhibition of cell proliferation measured after 48 hrs by MTT assay; assay type: functional, cell-based; settings: MDA-MB-23, 48 h; in short: as §2
[15] = test system: MDA-MB-231; assay: Induction of cell cycle arrest in human MDA-MB-231 cells assessed as accumulation at G2/M phase at 1 uM measured after 24 hrs by propidium iodide staining based flow cytometric method (reference value: 18.55%); assay type: functional
[16] = Induction of intracellular reactive oxygen species generation in human MDA-MB-231 cells assessed as proportion of FL1-H negative cells at 2 uM measured after 24 hrs by DCFH-DA staining based flow cytometry analysis (reference value: 52.2%); assay type: functional, MDA-MB-23
[17] = test system: MDA-MB-231; assay: Induction of mitochondrial membrane potential depolarization in human MDA-MB-231 cells assessed as proportion of cells with depolarized MMP at 1 uM incubated for 18 hrs by JC-1 staining based flow cytometry (reference value: 0.72%); assay type: functional
[18] = test system: MDA-MB-231; assay: Induction of mitochondrial membrane potential depolarization in human MDA-MB-231 cells assessed as proportion of cells with depolarized MMP at 2 uM incubated for 18 hrs by JC-1 staining based flow cytometry (reference value: 0.72%); assay type: functional
[19] = test system: MDA-MB-231; assay: Induction of apoptosis in human MDA-MB-231 cells assessed as viable cells at 1 uM after 24 hrs by Annexin V/propidium iodide based flow cytometric analysis (reference value: 99%); assay type: functional; settings: read-out: Activity
In short: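 MDA-MB-231 cells (2×10^5/well) attached 24 h, then treated 24 h with 1, 1.5, 2 or 3 µM, DMSO as control. Cells harvested, PBS-washed, resuspended in binding buffer, stained with Annexin V and PI for 30 min at 37°C in the dark, and analysed by flow cytometry for quadrant percentages; three experiments.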

[20] = Antiproliferative activity against human MDA-MB-231 cells assessed as inhibition of cell proliferation rate at 4 uM measured after 48 hrs by MTT assay; assay type: functional; settings: MDA-MB-23
In short: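 MDA-MB-231 cells in DMEM with 10% FBS, ~5,000 cells/well, 24 h attachment, then compound for 48 h at 37°C, 5% CO2. MTT 0.5 mg/ml final for 4 h, DMSO solubilization, absorbance 570 nm; inhibition relative to untreated cells; experiments done three times.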

[21] = test system: MDA-MB-231; assay: Induction of apoptosis in human MDA-MB-231 cells assessed as increase in cleaved caspase-9 protein expression incubated for 8 hrs by Western blot analysis; assay type: functional, cell-based; settings: dose 1.5-6 µM; in short: as §3

**Q.** What does the source list for COc1cc2cc(N)c(=O)oc2cc1OCCCOc1no[n+]([O-])c1S(=O)(=O)c1ccccc1?
**A.** Activity [1]: 88.8%; IC50 [2]: 1910 nM; IC50 [3]: 2810 nM; Activity [4]: 20.82%; Activity [5]: Dose-dependent effect; Activity [6]: 51%; inhibition [7]: Active; Activity [8]: Active; Activity [9]: 82.7%; Activity [10]: Dose-dependent effect; inhibition [11]: Dose-dependent effect; Activity [12]: 67.8%; Drug metabolism [13]: Metabolite_Detected; IC50 [14]: 1230 nM; Activity [15]: 24.58%; Activity [16]: 11.2%; Activity [17]: 5.4%; Activity [18]: 31.5%; viability at 1 µM [19]: 87.9%; inhibition at 4 µM [20]: 91.2%; Activity [21]: Dose-dependent effect
